{"source": "PubChem BioAssay AID493093", "about": "(Broad Institute, 2011)", "note": "Activity calls are given as the source filed them.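 Rule for the calls: active = compounds lowering viability with an AC50 at or under ten times their top valid dose; inconclusive = flat curve with 30 to 70% viability loss, or poor fit; inactive = flat near zero, weak potency, or rising signal.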"}
{"tested_on": "not listed separately", "assay": "viability loss in BJeHLT fibroblasts, dose response, counter-screen for Ras selective lethality project, cell-based, dry powder, set 2 (AID 493093)", "conditions": "BJeHLT fibroblasts viability, Alamar Blue fluorescence, 48 h; at 48 µM (top of the series)", "outline": "(§1)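 Signal: Alamar Blue conversion fluorescence, excitation 544 nm, emission 590 nm | Material: BJeHLT fibroblasts, BJ cells transformed with hTERT, SV40 LT and ST | Input: 1000 cells/well | Schedule: 48 h compound treatment at 37 °C, ~16 h dye incubation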"}
{"smiles": "Cc1onc(C(=O)N2CCN(C(c3ccncc3)c3ccncc3)CC2)c1[N+](=O)[O-]", "activity change, negative = loss of viability": "-2.93% (inactive)"}
{"smiles": "Cc1oc(C)c(C(=O)N2CCN(C(c3ccccc3)c3ccccc3)CC2)c1C", "activity change, negative = loss of viability": "19.3% (inactive)"}
{"smiles": "Cc1onc(C(=O)N2CCN(C(c3ccccc3)c3ccccc3)CC2)c1C", "activity change, negative = loss of viability": "18.4% (inactive)"}
{"smiles": "CC(=O)Nc1c(C(=O)N2CCN(C(c3ccccc3)c3ccccc3)CC2)noc1C", "activity change, negative = loss of viability": "8.25% (inactive)"}
{"smiles": "Cc1onc(C(=O)N2CCN(C(c3ccccc3)c3ccccc3)CC2)c1N", "activity change, negative = loss of viability": "-0.577% (inactive)"}
{"smiles": "Cc1onc(C(=O)N2CCN(C(c3ccccc3)c3ccccc3)CC2)c1NS(C)(=O)=O", "activity change, negative = loss of viability": "7.7% (inactive)"}
{"smiles": "Cc1ccc(C(=O)N2CCN(C(c3ccccc3)c3ccccc3)CC2)c([N+](=O)[O-])c1", "activity change, negative = loss of viability": "13% (inactive)"}
{"smiles": "Cc1onc(C(=O)N2CCN(C(c3ccccc3)c3ccccc3)CC2)c1Br", "activity change, negative = loss of viability": "15.1% (inactive)"}
{"smiles": "O=[N+]([O-])c1ccc(CN2CCN(C(c3ccccc3)c3ccccc3)CC2)o1", "activity change, negative = loss of viability": "-7.38% (inactive)"}
{"smiles": "O=C(c1noc2ccccc12)N1CCN(C(c2ccccc2)c2ccccc2)CC1", "activity change, negative = loss of viability": "15.4% (inactive)"}
{"smiles": "Cc1onc(C(=O)NCCNC(c2ccccc2)c2ccccc2)c1[N+](=O)[O-]", "activity change, negative = loss of viability": "-11.4% (inactive)"}
{"smiles": "CC(C)c1onc(C(=O)N2CCN(C(c3ccccc3)c3ccccc3)CC2)c1[N+](=O)[O-]", "activity change, negative = loss of viability": "10% (inactive)"}
{"tested_on": "not listed separately", "assay": "viability loss in BJeHLT fibroblasts, dose response, counter-screen for Ras selective lethality project, cell-based, dry powder, set 2 (AID 493093)", "conditions": "BJeHLT fibroblasts viability, Alamar Blue fluorescence, 48 h; at 68 µM (top of the series)", "outline": "as §1"}
{"smiles": "CCOC(=O)N1CCN(C(=O)c2noc(C)c2[N+](=O)[O-])CC1", "activity change, negative = loss of viability": "6.37% (inactive)"}
{"smiles": "Cc1onc(C(=O)N2CCOCC2)c1[N+](=O)[O-]", "activity change, negative = loss of viability": "1.06% (inactive)"}
{"smiles": "Cc1onc(C(=O)N2CCN(Cc3ccccc3)CC2)c1[N+](=O)[O-]", "activity change, negative = loss of viability": "4.74% (inactive)"}
{"smiles": "COc1ccccc1N1CCN(C(=O)c2noc(C)c2[N+](=O)[O-])CC1", "activity change, negative = loss of viability": "7.12% (inactive)"}
{"smiles": "Cc1cc(C(=O)N2CCN(Cc3ccccc3)CC2)no1", "activity change, negative = loss of viability": "1.07% (inactive)"}
{"smiles": "Cc1onc(C(=O)NCc2ccc(F)cc2)c1[N+](=O)[O-]", "activity change, negative = loss of viability": "10.9% (inactive)"}
{"tested_on": "BJeHLT fibroblasts viability, Alamar Blue fluorescence, 48 h", "assay": "viability loss in BJeHLT fibroblasts, dose response, counter-screen for Ras selective lethality project, cell-based, dry powder, set 2 (AID 493093)", "conditions": "not given", "outline": "as §1"}
{"smiles": "Cc1onc(C(=O)N2CCCN(C(c3ccccc3)c3ccccc3)CC2)c1[N+](=O)[O-]", "AC50": "2.79 µM"}
{"smiles": "COc1ccc(C(c2ccc(OC)cc2)N2CCN(C(=O)c3noc(C)c3[N+](=O)[O-])CC2)cc1", "AC50": "5.32 µM"}
{"smiles": "Cc1onc(C(=O)N2CCN(C(c3ccc(Cl)cc3)c3ccc(Cl)cc3)CC2)c1[N+](=O)[O-]", "AC50": "0.272 µM"}
{"smiles": "Cc1onc(C(=O)N2CCN(C(c3ccccc3)c3ccccc3)CC2)c1[N+](=O)[O-]", "AC50": "4.97 µM"}
{"smiles": "Cc1onc(C(=O)N2CCN(C(c3ccc(F)cc3)c3ccc(F)cc3)CC2)c1[N+](=O)[O-]", "AC50": "0.757 µM"}
{"smiles": "COc1ccc(C(c2ccc(OC)cc2)N2CCN(C(=O)c3ccc([N+](=O)[O-])o3)CC2)cc1", "AC50": "6.85 µM"}
{"smiles": "O=C(c1ccc([N+](=O)[O-])o1)N1CCN(C(c2ccc(F)cc2)c2ccc(F)cc2)CC1", "AC50": "12.1 µM"}
{"smiles": "O=C(c1ccc([N+](=O)[O-])o1)N1CCN(C(c2ccccc2)c2ccccc2)CC1", "AC50": "18.9 µM"}
{"smiles": "Cc1onc(C(=O)N2CCN(C(c3ccccn3)c3ccccn3)CC2)c1[N+](=O)[O-]", "AC50": "> 47.6 µM (inactive)"}
{"smiles": "O=C(NCCNC(c1ccccc1)c1ccccc1)c1ccc([N+](=O)[O-])o1", "AC50": "3.35 µM"}
{"smiles": "Cc1onc(C(=O)N2CCN(C(c3ccccc3)c3ccc(Cl)cc3)CC2)c1[N+](=O)[O-]", "note": "(stereo not given)", "AC50": "0.51 µM"}
{"smiles": "O=C(c1ccc([N+](=O)[O-])o1)N1CCCN(C(c2ccccc2)c2ccccc2)CC1", "AC50": "46.2 µM"}
